Bioassay records deposited in PubChem by several laboratories.
Shown are actives, neighbours in structure and some others; about 0.97% of the full set was active somewhere.
Beta2AR agonist = beta2AR agonists driving receptor internalization, primary screen, cell-based, FAP fluorogen, flow cytometry | 340,000 compounds, 0.43% hits | response, % (test concentration not listed) | Am2.2-beta2AR cells | Beta-2 adrenergic receptor (Homo sapiens), P07550 | AID 504454, 2011;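 active = response above a set limit, near 3 SD of response in nonfluorescent compounds, cut at about 42% in these data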
Target sequence (P07550 whole entry, looked up): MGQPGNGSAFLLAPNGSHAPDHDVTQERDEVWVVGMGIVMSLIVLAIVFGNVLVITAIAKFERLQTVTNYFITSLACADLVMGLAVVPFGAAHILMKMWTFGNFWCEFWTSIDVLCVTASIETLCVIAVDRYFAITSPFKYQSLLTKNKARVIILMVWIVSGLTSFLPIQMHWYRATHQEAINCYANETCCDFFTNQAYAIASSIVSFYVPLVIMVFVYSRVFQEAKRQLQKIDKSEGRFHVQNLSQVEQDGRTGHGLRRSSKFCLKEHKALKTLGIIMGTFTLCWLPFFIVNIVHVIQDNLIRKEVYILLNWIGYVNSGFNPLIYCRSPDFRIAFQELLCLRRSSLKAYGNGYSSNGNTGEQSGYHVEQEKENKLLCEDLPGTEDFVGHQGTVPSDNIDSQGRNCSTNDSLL
L929 necroptosis = inhibitors of zVAD-triggered necroptosis, primary screen, L929 cells. L929 zVAD necroptosis rescue, ATP luminescence, 24 h; with zVAD 60 µM. viability rescue, % at 10 µM. 220,000 compounds, 0.38% hits;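 active = activation, scaled between plate controls, above about 75%, limit read from the data; inactive = activation under that limit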;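 also: 0% = zVAD with DMSO and 100% = DMSO alone without zVAD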
MDM2 E3 inh = MDM2-luciferase reporter signal enhancers, primary screen, MDM2 E3 ligase inhibitor project, cell-based, luminescence, 1536-well; 210,000 compounds, 0.11% hits; signal enhancement, % at 5 µM; cell-based MDM2 ubiquitination luciferase reporter, 2 h; 0 = plate control, 100 = twice control, blank-subtracted; E3 ubiquitin-protein ligase Mdm2 (Homo sapiens), Q00987;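 active = signal enhancement of 30% or more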;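 also: luminescence tracks abundance of the self-degrading MDM2-luciferase fusion protein; higher signal means inhibition of MDM2 E3 ligase activity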
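Assay system: stable mammalian line carrying autodegrading MDM2–luciferase fusion reporter; amount: 2000 cells seeded into each well; buffer or medium: DMEM; benchmarks: plate control and blank wells; signal: luciferase luminescence; timing: 2 h compound exposure at 37 °C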
TNF necrop inh = inhibitors of TNF-alpha triggered necroptosis, primary screen, cell-based, Jurkat FADD-/-, single concentration; AID 463075, 2010; activation (protection from cell death), % at 10 µM; Jurkat FADD-/- TNF necroptosis rescue, ATP luminescence, 24 h; 0 = TNF only, 100 = no-TNF cells; 220,000 compounds, 0.068% hits;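 active = activation, meaning protection from cell death, of at least 50% relative to plate controls; inactive = activation below 50%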;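 also: necroptosis triggered by 40 ng/mL TNF-alpha added together with compound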
Dynein transport = inhibitors of GR-EGFP nuclear translocation, primary screen, dynein cargo transport inhibitor project, imaging, high-content, 3617.4 mouse cells. test concentration mostly 20 µM; stimulated with dexamethasone, 1 µM; active compounds read low. z-score, hits read low. 220,000 compounds, 0.47% hits. AID 1381, 2008;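 active = plate z-score of nuclear minus cytoplasmic receptor signal below a set negative limit, without overly bright fluorescence or cell loss, cut at about -3.5 in these data, passing the limit was not always enough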;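 also: z-score of nuclear minus cytoplasmic ring GR-EGFP intensity difference per well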
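Buffer or medium: tet-free, stripped-serum medium; Also added: dexamethasone, 1.0 µM final; Technique: high-content fluorescence imaging after fixation; Times: 48 h induction, 1 h compound, 30 min dex at 37 °C; Read-out: per-cell GR-EGFP intensity, nucleus versus surrounding cytoplasmic ring, well-averaged.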
zVAD necrop conf = inhibitors of zVAD-triggered necroptosis in L929, confirmation, L929 cells, duplicate runs. shares compounds with L929 necroptosis. L929 zVAD-induced necroptosis rescue, ATP luminescence, 24 h. activation (protection from necroptosis), % at 10 µM. 760 compounds, 16% hits;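 active = mean protection from necroptosis of at least 50% over duplicate tests; inactive = mean protection below 50%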;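 also: 0% = cells with zVAD alone and 100% = vehicle cells without zVAD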
Dynein inh conf = dynein cargo transport inhibitors, GR-EGFP translocation, confirmation, imaging, high-content imaging, GR-EGFP cells; shares compounds with Dynein transport; 3617.4 GR-EGFP nuclear translocation imaging, dexamethasone-induced; calls only at 20 µM; 1,000 compounds, 69% hits;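 active = inhibition of receptor movement into the nucleus at or above a set limit in both runs, with normal cell brightness and cell count; inconclusive = limit reached in only one run, brightness and count normal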;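 also: dexamethasone at 1 µM final in well for 30 min; nuclear minus cytoplasmic GR-EGFP mean intensity difference in channel 2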
Beta2AR ag CP1 = beta2AR agonists via receptor internalization, confirmation, cell-based, FAP fluorogen, flow cytometry, single point, cherry pick 1. 1,100 compounds, 25% hits. percent response (surface receptor), % at 10 µM. Am2.2-beta2AR cells, FAP surface receptor; active compounds read low. shares compounds with Beta2AR agonist;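 active = surface receptor percent response at or below 58%, roughly 3 SD from nonfluorescent compounds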
B2AR FAP counter = fluorescence artifact in beta-2AR agonist FAP counterscreen; shares compounds with Beta2AR agonist; Am2.2 cells, FAP fluorogen flow cytometry; active compounds read low; calls only at 10 µM; 1,100 tested, under 10 active; AID 588765;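 active = percent response below a set limit in fluorescence channel 1 and below 50% in channel 8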
An asterisk follows results filed as active; i = inactive; ? = inconclusive; . = not tested or not shown; + = active, no number.

SMILES | Beta2AR agonist | L929 necroptosis | MDM2 E3 inh | TNF necrop inh | Dynein transport | Dynein inh conf | others
O=C1/C(=C/c2ccccc2[N+](=O)[O-])COc2ccccc21 | 7.6 | -2.2 | . | 11.8 | -5.72* | +
COc1ccc(NC(=O)C(=O)Nc2cccc3cccnc23)c(OC)c1 | -0.5 | . | . | . | . | .
COc1cc2nc(N(CCCN(C)C)C(=O)c3ccc(S(=O)(=O)N4CCc5ccccc54)cc3)sc2cc1OC | 11.8 | . | . | . | . | .
CC(C)(C)C(=O)/C(=C/c1ccc(Cl)cc1)n1cncn1 | 5.3 | . | . | . | . | .
O=C(Cn1ncc(Cl)c(Cl)c1=O)N1CCN(Cc2ccccc2)CC1 | 16.5 | -2.6 | 21.9 | -26.6 | -5.05* | +
COc1ccccc1N1CCN(C(=O)CCCn2c(=O)[nH]c3ccsc3c2=O)CC1 | -6.6 | 0.1 | -12.9 | -1.9 | -0.159 | .
N#C/C(=C\c1cccc([N+](=O)[O-])c1)C(=O)NCc1ccc(Cl)cc1 | 41.9 | 2.4 | -0.4 | -0.1 | -6.8* | +
CC(C)C1COC(c2cccn2Cc2ccccc2Cl)=N1 (stereo unspecified) | 3.5 | -0.5 | -25.8 | -1.5 | -0.55 | .
O=C(c1ccc(F)cc1)C(CN1CCOCC1)c1ccccc1 (stereo unspecified) | 11.7 | 37.9 | 10.1 | -16.8 | -6.08* | +
COC(=O)c1cc(=O)n(Cc2ccc(OC)c(OC)c2)c(=Nc2ccc(F)cc2)s1 | 71.8* | -1.1 | -11.4 | -7.2 | -4.35* | +
N/C(=N\OC(=O)c1ccc(=O)n(Cc2ccc(Cl)cc2)c1)c1ccccn1 | -9.7 | -0.3 | -3.3 | 0.2 | 0.876 | .
COc1ccc(C(=O)N2CCN(c3ccc(NC(=O)c4ccco4)cc3)CC2)cc1 | -5.6 | . | . | . | . | .
CN1CC=C2C(C#N)=C(N)C(C#N)(C#N)C(Cc3ccccc3)C2C1 (stereo unspecified) | -1.3 | -0.1 | 15.9 | -0.4 | -4.63 | i
N#CCC(=N)N1CCN(c2ccccc2Cl)CC1 | . | 0.1 | 2.5 | -2.4 | -0.289 | .
CC(=O)OCCN(C)c1cc(SC(C)C)c2nonc2c1[N+](=O)[O-] | 16.9 | 0.1 | 0.7 | -1.3 | -4.67* | +
COC1=C(Br)C(=O)c2ncccc2C1=O | -15.6 | . | . | . | . | .
COc1cc(C=O)ccc1OCC(=O)Nc1cccc(S(=O)(=O)N(C)c2ccccc2)c1 | 7.3 | . | . | . | . | .
O=[N+]([O-])c1cc(S(=O)(=O)NCCN2CCOCC2)ccc1Sc1nnnn1-c1ccccc1 | 4.8 | 1.8 | -14.7 | -16.5 | -3.38 | .
Cc1nn(-c2ccc(Cl)cc2)c(=O)c2ccccc12 | 0.4 | -0.7 | -5.5 | 0.8 | -0.891 | .
CCc1ccc(NC(=O)C2=CC(c3ccc(OC)c(OC)c3)=NS(=O)(=O)N2C)cc1 | 11.9 | . | . | . | . | .
Cc1nc([N+](=O)[O-])c(Br)n1Cc1ccccc1 | 12.2 | 41.8 | -7.9 | -16.5 | -5.87* | +
Cc1ccc(/C=C2/Sc3ccccc3N(CC(=O)NCC3CCCO3)C2=O)cc1 (stereo unspecified) | -3.4 | . | . | . | . | .
O=[N+]([O-])c1ccc(N/N=C/c2ccc[nH]2)cc1 | 8.9 | 2.6 | -6.5 | -5.5 | -10.6 | +
Cc1ccccc1CS(=O)(=O)c1nnc([C@H](Cc2ccccc2)NC(=O)OC(C)(C)C)o1 | 61.1* | -0.9 | -18.2 | -13.3 | -5.52* | +
O=[N+]([O-])c1ccc(Sc2nnnn2-c2ccccc2)nc1 | . | 2.5 | -16.9 | -15.5 | -5.19* | +
SMILES | Beta2AR agonist | L929 necroptosis | MDM2 E3 inh | TNF necrop inh | Dynein transport | Dynein inh conf | others
O=c1c(Cl)c(Cl)cnn1Cc1ccccc1Cl | . | 31.2 | 1.8 | -28.9 | -3.94* | +
CCCSc1ccc([C@H]2N[C@@](C)(C(=O)OC)[C@H]3C(=O)N(CC)C(=O)[C@@H]23)cc1 | -12.1 | . | . | . | . | .
Cc1ccc(NC(=O)c2ccc(N3CCOCC3)c([N+](=O)[O-])c2)cc1S(=O)(=O)N1CCOCC1 | 48.8* | 76.8* | -4.4 | -4.1 | -0.523 | . | zVAD necrop conf=35.0;Beta2AR ag CP1=20.2*;B2AR FAP counter=i
CCC1CCCCN1CCCNC(=O)CS(=O)(=O)Cc1nc(-c2cccc(OC)c2)oc1C (stereo unspecified) | 2.4 | . | . | . | . | .
Cc1ccccc1NC(=O)COc1ccc(S(=O)(=O)N2CCCC2)cc1C | -1.2 | . | . | . | . | . | Beta2AR ag CP1=90.5;B2AR FAP counter=i
Cc1[nH]c2ccccc2c1/C=N/Nc1ccc([N+](=O)[O-])cc1S(=O)(=O)Nc1ccc(Cl)cc1 | -319.1 | 0.8 | -7.7 | -5.5 | -5.35 | i
Cc1nc([N+](=O)[O-])c(Br)n1CC(=O)c1ccc(F)cc1 | -4.0 | 0.9 | -9.4 | -8.5 | -6.08* | +
Cc1c2ccccc2cc[n+]1CCCS(=O)(=O)[O-] | 1.4 | 2.2 | -19.1 | 0.2 | -0.025 | .
Cc1[nH]c2ccccc2c(=O)c1C(=O)/C=C/c1ccccc1 | 3.5 | 70.6 | -19.1 | -13.0 | -6.05* | +
N#CCCNC(=O)Cn1c(COc2ccc(Cl)cc2)nc2ccccc21 | -19.9 | 1.3 | -12.4 | 3.4 | 0.437 | .
C=CCNCCCOc1ccc(Cl)cc1C(C)(C)C | 3.9 | 7.4 | -12.0 | 8.5 | -6.67* | i
Cc1cccc(OCc2nnc(-c3ccc(F)cc3)o2)c1 | 6.7 | . | . | . | . | . | Beta2AR ag CP1=97.3;B2AR FAP counter=i
O=C(CSc1nnc(-c2ccc(F)cc2)o1)N1CCCCC1 | -9.3 | . | . | . | . | .
C=CCSc1nc2ccccc2n1C(=O)/C=C/c1cc(OC)c(OC)c(OC)c1 | 85.8* | -0.5 | 53.6* | 33.5 | -6* | +
COc1cccc(C2CC(C(F)(F)F)n3nc(C(=O)NCc4cccnc4)cc3N2)c1 (stereo unspecified) | 1.6 | 2.8 | -12.9 | -1.2 | -3.59* | i
